Source: publication PMC6648324 (ACS Omega, 2019)
Values joined by “and” are separate entries in the source; they are usually repeats but may differ in a detail not shown here. Equal values may be shown once. Read-outs that look alike come from different tables or passages of the source.

Experiments:
[1] = Spectrophotometric titrations with FeNTA at pH 7.4; assay type: physicochemical; details: CH3OH/H2O (80/20 w/w), pH = 7.4 (HEPES), I = 0.1 M, 25.0(2) °C, nc = no complexation
Method in brief: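 FeNTA made fresh from Fe(III) and solid NTA (~1:1, slight NTA excess) with a few drops of HClO4, then brought to pH 7.4 with 0.1 M HEPES. Flavone (stock ~10−5 M range) in 0.1 M HEPES pH 7.4 CH3OH/H2O was titrated with FeNTA. UV-vis spectra recorded at 25.0(2) °C, l = 1 cm. Constants fitted with Specfit. Ternary complexes checked by negative-mode ESI-MS.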

[2] = CH3OH/H2O (80/20 w/w); I = 0.1 M (NEt4ClO4); 25.0(2) °C; [H^+] = 10^–2 M; cited from earlier work
[3] = cited from earlier work
[4] = UV–vis absorption spectrophotometric titrations versus pH; assay type: physicochemical; details: CH3OH/H2O (80/20 w/w); I = 0.1 M (NEt4ClO4); T = 25.0(2) °C
Method in brief: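 Flavone at 10−5−10−4 M in CH3OH/H2O was acidified, then titrated with base over 2 < pH < 12, with full equilibration after each addition. Spectra taken through a quartz immersion probe (l = 1 cm). Specfit analysis gave the 6-OH protonation constants and the spectra of the protonated species.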

[5] = Cyclic voltammetry in DMSO; assay type: physicochemical; details: 200 mV s^–1
Method in brief: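 Flavone at ~2−2.5 mM in DMSO with 0.1 M n-Bu4NPF6 under Ar at 25 °C. Three-electrode cell: polished glassy carbon disk (0.07 cm2) working electrode, Pt wire counter, KCl(3 M)/Ag/AgCl reference (+210 mV vs NHE). Sweep rates 50 mV s−1 to 6 V s−1; peak potentials read at 200 mV s−1. E1/2 taken from the […] reduction wave.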

[6] = Diffusion-ordered spectroscopy NMR; assay type: physicochemical
[7] = Stability of the flavone toward oxidation during the kinetic measurements; assay type: physicochemical; details: acidic conditions; CH3OH/H2O (80/20 w/w)

SMILES	log K*L·FeNTA (3σ), stability constant of the ferric NTA complex [1]	log K*FFe, conditional stability constant of the ferric complex [2]	E1/2 of the quasireversible signal (carbonyl) [5]	further results
COc1ccc(-c2cc(=O)c3c(O)c(OC)c(OC)cc3o2)cc1 [salvigenin, reference compound]	5.8(7)	5.8(2)		
O=c1cc(-c2ccccc2)oc2cccc(O)c12 [5-OH-flavone]				pKa (5-OH) ([3]; CH3OH/water 1/1 w/w): 11.34; pKa (5-OH) ([3]; dioxane/water 1/1 w/w): 11.44
O=c1cc(-c2ccc(O)cc2)oc2cc(O)cc(O)c12 [apigenin]		5.5(1)		
COc1ccc(-c2cc(=O)c3c(O)c(O)c(OC)cc3o2)cc1 [FOMe, ladanein]	4.7(4)	6.0(3)	−1.93 V/KCl(3 M)/Ag/AgCl	log K^h (±σ), protonation constant (6-OH group) [4]: 10.33(5); log K*L·FeNTA (3σ), stability constant of the ferric NTA complex ([1]; listed as FOMe/ladanein): 4.7(4) and 4.9(6); D0, diffusion coefficient [6]: 2.34 × 10^–6 cm^2 s^–1; stability of the free ligand in the absence of Fe(III) [7]: remained unaltered over a long period
O=c1cc(-c2ccccc2)oc2ccccc12 [F, 2-phenyl-chromone, reference compound]			−1.59 V/KCl(3 M)/Ag/AgCl	
